Assay [1] concerns Substance-P receptor (Homo sapiens), P25103 [F264Y]. As to the kind of experiment: Noncompetitive inhibition of human NK1 F264Y6.51 mutant receptor expressed in HEK293 cells assessed as decrease in SP1-induced [3H]IP accumulation after 20 mins. The format is cell-based.
Assay [2] addresses T1, Neuromedin-K receptor (Homo sapiens, UniProt P29371).
T1 sequence (P29371 whole entry): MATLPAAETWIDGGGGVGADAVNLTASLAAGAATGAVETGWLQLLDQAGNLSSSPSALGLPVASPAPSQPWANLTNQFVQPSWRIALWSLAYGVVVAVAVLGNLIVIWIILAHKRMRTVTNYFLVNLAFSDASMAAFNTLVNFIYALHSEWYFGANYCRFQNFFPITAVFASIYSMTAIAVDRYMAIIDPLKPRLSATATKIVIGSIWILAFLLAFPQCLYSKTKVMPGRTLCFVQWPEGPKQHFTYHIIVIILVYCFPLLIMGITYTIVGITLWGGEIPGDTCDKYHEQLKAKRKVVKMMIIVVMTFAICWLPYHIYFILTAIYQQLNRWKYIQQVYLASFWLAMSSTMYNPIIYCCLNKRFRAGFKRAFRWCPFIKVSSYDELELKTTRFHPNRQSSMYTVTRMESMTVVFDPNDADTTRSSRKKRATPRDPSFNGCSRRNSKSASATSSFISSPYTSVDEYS
As to the kind of experiment: Competitive inhibition at wild type human NK3 expressed in HEK293 cells assessed as decrease in [MePhe7]NKB-induced [3H]IP accumulation after 20 mins. As to conditions: read-out: pA2 (converted). The class given is cell-based. In a few lines:
(§1)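 HEK293 cells transiently expressing human NK3 WT or mutant, labeled with myo-[³H]inositol in LiCl buffer. Antagonist preincubated 20 min at 37 °C, then [MePhe⁷]NKB (0.01 nM–1 μM) added for 45 min at 37 °C. [³H]IP read by SPA beads. Schild analysis of EC50 shift and Emax depression across increasing antagonist concentrations gives pA2, slope and mode of antagonism.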

The target of assay [3] is T1, Neuromedin-K receptor. As to the kind of experiment: Displacement of [3H]osanetant from wild type human NK3 receptor expressed in HEK293 cells. The class given is cell-based.
The target in assay [4] is T2, Substance-P receptor (Homo sapiens, UniProt P25103, F264Y). As to the kind of experiment: Displacement of radioligand [3H]SP from human NK1 F264Y6.51 mutant expressed in HEK293 cells. The class given is cell-based. A digest of the protocol: (§2)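 Membranes from transiently transfected HEK293 cells, 2.5 μg protein/well, in 50 mM HEPES pH 7.4 with 3 mM MnCl2, phosphoramidon, leupeptin and 0.04% BSA. 10 competitor concentrations (0.0003–10 μM), 90 min at rt. Nonspecific binding with 10 μM NK1 antagonist. Filtration, then scintillation counting. Ki by Cheng–Prusoff. Three experiments, each in duplicate.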
T2 sequence (P25103 whole entry F264Y): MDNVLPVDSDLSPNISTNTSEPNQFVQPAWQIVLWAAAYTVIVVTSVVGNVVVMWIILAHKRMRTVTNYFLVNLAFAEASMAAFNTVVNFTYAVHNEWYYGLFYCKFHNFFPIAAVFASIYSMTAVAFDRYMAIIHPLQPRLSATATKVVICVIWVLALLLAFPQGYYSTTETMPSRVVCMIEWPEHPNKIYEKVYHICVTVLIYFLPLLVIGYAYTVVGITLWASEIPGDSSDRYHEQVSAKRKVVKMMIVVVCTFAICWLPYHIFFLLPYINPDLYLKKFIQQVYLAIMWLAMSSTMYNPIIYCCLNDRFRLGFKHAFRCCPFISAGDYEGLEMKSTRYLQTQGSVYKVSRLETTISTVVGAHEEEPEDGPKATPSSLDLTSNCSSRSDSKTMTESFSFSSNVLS

Assay [5] deals with HEK293. As to the kind of experiment: Selectivity ratio of Ki for wild type human NK3 receptor expressed in HEK293 cells to Ki for human NK3 Y315F6.51 mutant expressed in HEK293 cells. The format is cell-based.
Assay [6] addresses T3, Substance-P receptor (Homo sapiens, UniProt P25103). The experiment in a line: Noncompetitive inhibition of wild type human NK1 receptor expressed in HEK293 cells assessed as decrease in SP1-induced [3H]IP accumulation after 20 mins. The class given is cell-based.
The target in assay [7] is T3, Substance-P receptor. As to the kind of experiment: Displacement of radioligand [3H]SP from wild type human NK1 receptor expressed in HEK293 cells. The format is cell-based. A digest of the protocol:
as §2

Assay [8] addresses T4, Neuromedin-K receptor (Homo sapiens, UniProt P29371, Y315F). The experiment in a line: Competitive inhibition at human NK3 Y315F6.51 mutant expressed in HEK293 cells assessed as decrease in [MePhe7]NKB-induced [3H]IP accumulation after 20 mins. As to conditions: read-out: pA2 (converted). The format is cell-based. In a few lines: as §1
Assay [9] addresses T4, Neuromedin-K receptor. As to the kind of experiment: Displacement of radioligand [3H]osanetant at human NK3 Y315F6.51 mutant expressed in HEK293 cells. The format is cell-based.
In assay [10] the target is Neuromedin-K receptor (Homo sapiens, UniProt P29371, Y247A). As to the kind of experiment: Binding affinity to human NK3 Y247A mutant expressed in HEK293 cells.
Chain of Neuromedin-K receptor (Homo sapiens, UniProt P29371, Y247A) (P29371 whole entry Y247A): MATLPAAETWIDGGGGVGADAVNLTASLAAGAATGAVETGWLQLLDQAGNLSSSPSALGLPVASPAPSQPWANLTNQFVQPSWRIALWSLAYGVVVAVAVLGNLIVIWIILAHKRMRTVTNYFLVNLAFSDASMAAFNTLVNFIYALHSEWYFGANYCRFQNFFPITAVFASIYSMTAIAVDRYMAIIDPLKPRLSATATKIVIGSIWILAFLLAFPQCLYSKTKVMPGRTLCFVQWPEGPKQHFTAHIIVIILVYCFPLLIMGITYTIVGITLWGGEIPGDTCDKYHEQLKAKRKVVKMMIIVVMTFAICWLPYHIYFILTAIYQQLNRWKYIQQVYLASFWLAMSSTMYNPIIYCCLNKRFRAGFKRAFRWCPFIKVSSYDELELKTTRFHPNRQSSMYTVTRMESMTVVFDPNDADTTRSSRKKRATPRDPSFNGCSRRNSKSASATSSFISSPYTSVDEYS
The target in assay [11] is T3, Substance-P receptor.
Assay [12] has as its target T5, Neuromedin-K receptor (Homo sapiens) (UniProt P29371).
T5 sequence (whole entry): T1 sequence (P29371 whole entry)
The experiment in a line: Noncompetitive inhibition at wild type human NK3 expressed in HEK293 cells assessed as decrease in [MePhe7]NKB-induced [3H]IP accumulation after 20 mins. The class given is cell-based. In a few lines: as §1

The test system of assay [13] is T6, Neuromedin-K receptor (Homo sapiens), P29371 [Y315F].
T6 sequence (whole entry): T1 sequence (P29371 whole entry) with Y315F
As to the kind of experiment: Noncompetitive inhibition at human NK3 Y315F6.51 mutant expressed in HEK293 cells assessed as decrease in [MePhe7]NKB-induced [3H]IP accumulation after 20 mins. The format is cell-based. In a few lines: as §1

Assay [14] concerns the target T2, Substance-P receptor. The experiment in a line: Partial noncompetitive inhibition of human F264Y6.51 mutant expressed in HEK293 cells assessed as decrease in SP1-induced [3H]IP accumulation after 20 mins. The format is cell-based. Conditions: read-out: pA2 (converted).
Assay [15] deals with T6, Neuromedin-K receptor (Homo sapiens), P29371 [Y315F]. As to the kind of experiment: Antagonist activity at human NK3 Y315F6.51 mutant expressed in HEK293 cells assessed as decrease in [MePhe7]NKB-induced [3H]IP accumulation at 10 nM after 20 mins. The format is functional, cell-based.
Assay [16] relates to HEK293. As to the kind of experiment: Selectivity ratio of Ki for human NK3 Y247W mutant expressed in HEK293 cells to Ki for wild type human NK3 receptor expressed in HEK293 cells. The format is cell-based.
For assay [17], the system named is T7, Neuromedin-K receptor (Homo sapiens), P29371 [H316W].
T7 sequence (whole entry): T1 sequence (P29371 whole entry) with H316W
As to the kind of experiment: Antagonist activity at human NK3 H316W6.52 mutant expressed in HEK293 cells assessed as decrease in [MePhe7]NKB-induced [3H]IP accumulation after 20 mins. The format is functional, cell-based. In a few lines:
as §1

Assay [18] addresses Neuromedin-K receptor (Homo sapiens, UniProt P29371, Y247W). As to the kind of experiment: Displacement of radioligand [3H]osanetant at human NK3 Y247W mutant expressed in HEK293 cells. The class given is cell-based.
Assay [19] relates to HEK293. As to the kind of experiment: Selectivity ratio of Ki for human NK3 Y247F mutant expressed in HEK293 cells to Ki for wild type human NK3 receptor expressed in HEK293 cells. The format is cell-based.
The target in assay [20] is T8, Neuromedin-K receptor (Homo sapiens, UniProt P29371, Y247F). As to the kind of experiment: Competitive inhibition at human NK3 Y247F5.38 mutant expressed in HEK293 cells assessed as decrease in [MePhe7]NKB-induced [3H]IP accumulation after 20 mins. The class given is cell-based. Conditions: read-out: pA2 (converted).
T8 sequence (P29371 whole entry Y247F): as the sequence (P29371 whole entry Y247A) above, with A247F counted along it
Assay [21] relates to HEK293. The experiment in a line: Selectivity ratio of Ki for human NK3 H316F mutant expressed in HEK293 cells to Ki for wild type human NK3 receptor expressed in HEK293 cells. The class given is cell-based.
Assay [22] deals with Neuromedin-K receptor (Homo sapiens, UniProt P29371, H316W). The experiment in a line: Displacement of radioligand [3H]osanetant at human NK3 H316W mutant expressed in HEK293 cells. The class given is cell-based.
Chain of Neuromedin-K receptor (Homo sapiens, UniProt P29371, H316W) (P29371 whole entry H316W): as the sequence (P29371 whole entry Y247A) above, with A247Y, H316W counted along it
In assay [23] the target is Neuromedin-K receptor (Homo sapiens, UniProt P29371, H316F). The experiment in a line: Displacement of radioligand [3H]osanetant at human NK3 H316F mutant expressed in HEK293 cells. The class given is cell-based.
Chain of Neuromedin-K receptor (Homo sapiens, UniProt P29371, H316F) (P29371 whole entry H316F): as the sequence (P29371 whole entry Y247A) above, with A247Y, H316F counted along it
Assay [24] deals with T8, Neuromedin-K receptor. As to the kind of experiment: Displacement of radioligand [3H]osanetant at human NK3 Y247F mutant expressed in HEK293 cells. The format is cell-based.

Structures are written as SMILES. Positions count from the first letter of the chain named. Active and inactive are the calls of the source. The rule behind the calls is not given here. Some results are limits rather than exact numbers.

T4 sequence (P29371 whole entry Y315F): as the sequence (P29371 whole entry Y247A) above, with A247Y, Y315F counted along it
Chain of Substance-P receptor (Homo sapiens), P25103 [F264Y] (P25103 whole entry F264Y): as the sequence (P25103 whole entry F264Y) above
T3 sequence (P25103 whole entry): as the sequence (P25103 whole entry F264Y) above, with Y264F counted along it
Chain of Neuromedin-K receptor (Homo sapiens, UniProt P29371, Y247W) (P29371 whole entry Y247W): as the sequence (P29371 whole entry Y247A) above, with A247W counted along it

As for `Cc1cc(F)ccc1-c1cc(N2CCN(S(C)(=O)=O)CC2)ncc1N(C)C(=O)C(C)(C)c1cc(C(F)(F)F)cc(C(F)(F)F)c1`, the inhibition entry (in [1]; at Substance-P receptor [6]) was “Active” each time. Also, the values for the Kb on Neuromedin-K receptor [2] and on Neuromedin-K receptor [8] were 123 nM and 2.45 nM, respectively. The Ki at Neuromedin-K receptor [3] is 2.4 nM; at Substance-P receptor [4], 1.4 nM; at Substance-P receptor [7], 0.4 nM; on Neuromedin-K receptor [9], 0.7 nM. In addition, the Ratio Ki in the assay with HEK293 [5] was 3.4.
Consider `Cc1cc(F)ccc1-c1cc(N2CC[C@H](O)C2)ncc1N(C)C(=O)C(C)(C)c1cc(C(F)(F)F)cc(C(F)(F)F)c1`, for which the inhibition entry (in assay [1]; on Substance-P receptor [6]) was “Active” throughout. In addition, the Kb is 120 nM on Neuromedin-K receptor [2] and 20.9 nM at Neuromedin-K receptor [8]. In addition, the Ki on Neuromedin-K receptor [3] worked out at 11.9 nM; at Substance-P receptor [4], 2.1 nM; at Substance-P receptor [7], 1.3 nM; on Neuromedin-K receptor [9] it was 2.5 nM. In addition, the Ratio Ki in the assay on HEK293 [5] came out at 4.8.
With `[3H]c1cccc(C2(N(C)C(C)=O)CCN(CCC[C@]3(c4ccc(Cl)c(Cl)c4)CCCN(C(=O)c4ccccc4)C3)CC2)c1`, on Neuromedin-K receptor [10], the Kd result was “Not Active”.
In the case of `COc1ccccc1CN[C@H]1C2CCN(CC2)[C@H]1C(c1ccccc1)c1ccccc1` [CP-96345], the Ki on Neuromedin-K receptor [3] was greater than 10000 nM.
As to `C[C@@H](O[C@H]1OCCN(Cc2n[nH]c(=O)[nH]2)[C@H]1c1ccc(F)cc1)c1cc(C(F)(F)F)cc(C(F)(F)F)c1` [APREPITANT], affinity on Neuromedin-K receptor [3] was put at a Ki of 454 nM. In addition, the inhibition entry at Substance-P receptor [6] is “Active”. At Substance-P receptor [11], this molecule came in with a T1/2 of 2.57 h.
With `Cc1cc(F)ccc1-c1cc(N2CCC3(CC2)OCCS3(=O)=O)ncc1N(C)C(=O)C(C)(C)c1cc(C(F)(F)F)cc(C(F)(F)F)c1`, the inhibition entry (in [1]; on Substance-P receptor [6]) was “Active” throughout. Further, the Kb was 97.7 nM on Neuromedin-K receptor [2] and 37.2 nM on Neuromedin-K receptor [8]. For the same molecule, the Ki on Neuromedin-K receptor [3] came out at 3.5 nM; on Substance-P receptor [4], 1.7 nM; at Substance-P receptor [7], 1.4 nM; on Neuromedin-K receptor [9], 1 nM. Also, in the assay on HEK293 [5], the Ratio Ki amounted to 3.5.
For the molecule `Cc1cc(F)ccc1-c1cc(N2CCC[C@H]2CO)ncc1N(C)C(=O)C(C)(C)c1cc(C(F)(F)F)cc(C(F)(F)F)c1`, the inhibition entry (in [12]; in [13]; at Substance-P receptor [6]) was “Active” in each case. Also, the Ki on Neuromedin-K receptor [3] came to 1.5 nM; on Substance-P receptor [4] it was 2.8 nM; on Substance-P receptor [7] it was 1.4 nM; at Neuromedin-K receptor [9] it was 0.6 nM. Besides, the Ratio Ki in the assay with HEK293 [5] was 2.5. For the same molecule, the Kb at Substance-P receptor [14] was 39.8 nM. For the same molecule, the result in assay [15] was Active.
For the molecule `Cc1cc(F)ccc1-c1cc(N2CCN(S(C)(=O)=O)C[C@H]2CO)ncc1N(C)C(=O)C(C)(C)c1cc(C(F)(F)F)cc(C(F)(F)F)c1`, the inhibition entry (in assay [12]; in assay [13]; at Substance-P receptor [6]) was “Active” throughout. Also, the inhibition constant Ki on Neuromedin-K receptor [3] is 1.2 nM; at Substance-P receptor [4], 1.3 nM; on Substance-P receptor [7] it was 0.7 nM; on Neuromedin-K receptor [9], 0.6 nM. Moreover, in the assay with HEK293 [5], the Ratio Ki was 2. In addition, the Kb at Substance-P receptor [14] was 17 nM. Further, the outcome in assay [15] was Active.
Consider `Cc1cc(F)ccc1-c1cc(N2CCN(S(C)(=O)=O)[C@@H](C)C2)ncc1N(C)C(=O)C(C)(C)c1cc(C(F)(F)F)cc(C(F)(F)F)c1`, for which the Ratio Ki was determined as 3 in the assay on HEK293 [16], 1.1 in the assay with HEK293 [19], 11.6 in the assay with HEK293 [21] and 8.5 in the assay on HEK293 [5]. The outcome in [17] was inactive. For the same molecule, the inhibition result (in [1]; in assay [13]; on Substance-P receptor [6]) was “Active” in each case. Moreover, the Kb at Neuromedin-K receptor [2] was 16.2 nM; on Neuromedin-K receptor [20], 47.9 nM. In addition, the Ki on Neuromedin-K receptor [3] is 1.7 nM; on Neuromedin-K receptor [18], 5.1 nM; on Substance-P receptor [4], 0.5 nM; at Neuromedin-K receptor [22] it was greater than 10000 nM; at Substance-P receptor [7], 0.3 nM; on Neuromedin-K receptor [23], 19.7 nM. Further, the Ki at Neuromedin-K receptor [9] is 0.2 nM; at Neuromedin-K receptor [24], 1.8 nM.

For the origin of these results see ChEMBL document CHEMBL2203099, “Identification of a crucial amino acid in the helix position 6.51 of human tachykinin neurokinin 1 and 3 receptors contributing to the insurmountable mode of antagonism by dual NK₁/NK₃ antagonists” (J Med Chem, 2012).
